# Assay results reported in ChEMBL document CHEMBL1764957, “Inhibitors and promoters of tubulin polymerization: synthesis and biological evaluation of chalcones and related dienones as potential anticancer agents” (Bioorg Med Chem, 2011).
# Calls of active or inactive are those of the source. The rule behind the calls is not given here.
# Columns and labels:
# [1] = Cytotoxicity against human 8226/DOX40 cells after 72 hrs by fluorometric assay; assay type: functional, cell-based
# Summary of the method: (§1)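 Fluorometric microculture cytotoxicity assay (FMCA). Cell suspensions (10,000–20,000 cells per mL) were exposed at 37 °C for 72 h to six concentrations from 0.016 to 50, added from DMSO stocks (at most 1% DMSO final). Cells were washed with PBS and given fluorescein diacetate (10 µg/mL). Fluorescence at 485/520 nm was read after 40 min. Survival index is relative to untreated wells. Duplicate wells, experiment repeated twice.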
# [2] = Cytotoxicity against human 8226/LR-5 cells after 72 hrs by fluorometric assay; assay type: functional, cell-based; summary of the method: as §1
# NCI-H69 = experiment: Cytotoxicity against human NCI-H69 cells after 72 hrs by fluorometric assay; assay type: functional, cell-based; conditions: NCI-H69, 72 h; summary of the method: as §1
# H69AR = experiment: Cytotoxicity against human H69AR cells after 72 hrs by fluorometric assay; assay type: functional, cell-based; summary of the method: as §1
# Tubulin (Sus scrofa) [3] = target: T1, Tubulin (Sus scrofa) (UniProt P02554+P02550); experiment: Inhibition of pig tubulin polymerization at 25 uM; assay type: protein assay
# Summary of the method: (§2)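 Kit assay with porcine tubulin, standard protocol, read by fluorescent reporter enhancement. Test substances were dissolved in DMSO and run at 5 and 25. Docetaxel (stabilizing control) and vincristine (destabilizing control) were diluted in PBS and used at 3. The experiment was run twice and mean values were reported.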
# CCRF-CEM = experiment: Cytotoxicity against human CCRF-CEM cells after 72 hrs by fluorometric assay; assay type: functional, cell-based; summary of the method: as §1
# [4] = Cytotoxicity against human CEM/VM1 cells after 72 hrs by fluorometric assay; assay type: functional, cell-based; conditions: CEM-VM1, 72 h; summary of the method: as §1
# ACHN = experiment: Cytotoxicity against human ACHN cells after 72 hrs by fluorometric assay; assay type: functional, cell-based; summary of the method: as §1
# U-937/GTB = experiment: Cytotoxicity against human U937/GTB cells after 72 hrs by fluorometric assay; assay type: functional, cell-based; summary of the method: as §1
# [5] = Cytotoxicity against human vincristine-resistant […] cells after 72 hrs by fluorometric assay; assay type: functional, cell-based; summary of the method: as §1
# RPMI-8226 = experiment: Cytotoxicity against human RPMI8226 cells after 72 hrs by fluorometric assay; assay type: functional, cell-based; conditions: RPMI-8226, 72 h; summary of the method: as §1
# Tubulin (Sus scrofa) [6] = target: T1, Tubulin (Sus scrofa); experiment: Effect on pig tubulin polymerization assessed as microtubule stabilization at 25 uM; assay type: protein assay; summary of the method: as §2
# Tubulin (Sus scrofa) [7] = target: T1, Tubulin (Sus scrofa); experiment: Effect on pig tubulin polymerization assessed as microtubule stabilization at 3 uM; assay type: protein assay; summary of the method: as §2
# Tubulin (Sus scrofa) [8] = target: T1, Tubulin (Sus scrofa); experiment: Inhibition of pig tubulin polymerization at 3 uM; assay type: protein assay; summary of the method: as §2
# [9] = Homo sapiens, H69AR, 72 h, read-out: IC50
# T1 sequence (P02550 whole entry, looked up): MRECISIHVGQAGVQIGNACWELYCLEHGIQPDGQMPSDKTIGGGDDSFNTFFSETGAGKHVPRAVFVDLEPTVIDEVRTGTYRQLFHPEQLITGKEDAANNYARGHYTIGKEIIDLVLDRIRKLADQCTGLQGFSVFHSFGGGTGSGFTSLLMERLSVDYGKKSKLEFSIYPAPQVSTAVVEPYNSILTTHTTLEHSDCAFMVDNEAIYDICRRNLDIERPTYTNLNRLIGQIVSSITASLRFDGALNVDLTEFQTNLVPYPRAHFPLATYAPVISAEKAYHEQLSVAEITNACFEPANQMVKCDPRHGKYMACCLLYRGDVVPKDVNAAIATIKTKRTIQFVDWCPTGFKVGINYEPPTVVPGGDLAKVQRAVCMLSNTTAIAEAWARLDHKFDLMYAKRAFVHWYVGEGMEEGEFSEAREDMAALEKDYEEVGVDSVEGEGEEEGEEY
# T1 sequence (P02554 whole entry, looked up): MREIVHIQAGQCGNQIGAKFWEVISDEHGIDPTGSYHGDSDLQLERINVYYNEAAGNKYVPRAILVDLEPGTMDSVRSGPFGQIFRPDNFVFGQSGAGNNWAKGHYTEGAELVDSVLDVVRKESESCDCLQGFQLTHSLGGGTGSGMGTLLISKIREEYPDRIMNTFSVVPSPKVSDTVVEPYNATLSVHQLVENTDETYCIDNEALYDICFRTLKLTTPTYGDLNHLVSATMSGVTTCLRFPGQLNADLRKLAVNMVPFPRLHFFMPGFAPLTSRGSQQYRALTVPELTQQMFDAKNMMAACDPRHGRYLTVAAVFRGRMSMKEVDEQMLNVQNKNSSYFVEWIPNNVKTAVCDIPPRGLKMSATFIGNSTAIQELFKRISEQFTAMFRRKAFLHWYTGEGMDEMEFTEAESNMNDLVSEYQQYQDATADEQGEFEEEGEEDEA
Compound,inhibition (Tubulin (Sus scrofa) [3]),Activity (Tubulin (Sus scrofa) [6]),Activity (Tubulin (Sus scrofa) [7]),inhibition (Tubulin (Sus scrofa) [8]),IC50 [1],IC50 [2],IC50 (NCI-H69),IC50 (H69AR; [9]),IC50 (CCRF-CEM),IC50 [4],IC50 (ACHN),IC50 (U-937/GTB),IC50 [5],IC50 (RPMI-8226),IC50 (H69AR; h69ar)
O=C(/C=C/c1ccc(C(F)(F)F)cc1)c1cc(Cl)cc(Br)c1O,inactive,,,,22.5 µM,22.3 µM,11.5 µM,33.2 µM,15.4 µM,31.1 µM,49.4 µM,14.9 µM,24.4 µM,20.8 µM,
CCN(CC)c1ccc(/C=C/C(=O)c2cc(Br)cc(Br)c2O)cc1,Active,,,,7.7 µM,9.9 µM,7.1 µM,38.8 µM,20.1 µM,13.1 µM,69 µM,8.2 µM,9.6 µM,26.1 µM,
CC(=O)O[C@@]12CO[C@@H]1C[C@H](O)[C@@]1(C)C(=O)[C@H](O)C3=C(C)[C@@H](OC(=O)[C@H](O)[C@@H](NC(=O)OC(C)(C)C)c4ccccc4)C[C@@](O)([C@@H](OC(=O)c4ccccc4)[C@H]21)C3(C)C,,,Active,,,,,,,,,,,,
CC[C@]1(O)C[C@H]2CN(CCc3c([nH]c4ccccc34)[C@@](C(=O)OC)(c3cc4c(cc3OC)N(C=O)[C@H]3[C@@](O)(C(=O)OC)[C@H](OC(C)=O)[C@]5(CC)C=CCN6CC[C@]43[C@@H]65)C2)C1,,,,Active,,,,,,,,,,,
CCN(CC)c1ccc(/C=C/C(=O)c2cc(Cl)cc(Br)c2O)cc1,Active,,,,9.7 µM,9.4 µM,5.2 µM,24.5 µM,14.8 µM,14.5 µM,164 µM,9.3 µM,8.8 µM,29.4 µM,

# Further lines, with some results ahead:
inhibition (Tubulin (Sus scrofa) [3]),Activity (Tubulin (Sus scrofa) [6]),Activity (Tubulin (Sus scrofa) [7]),inhibition (Tubulin (Sus scrofa) [8]),Compound,IC50 [1],IC50 [2],IC50 (NCI-H69),IC50 (H69AR; [9]),IC50 (CCRF-CEM),IC50 [4],IC50 (ACHN),IC50 (U-937/GTB),IC50 [5],IC50 (RPMI-8226),IC50 (H69AR; h69ar)
inactive,,,,O=C(/C=C(\O)c1cc(Cl)cc(Br)c1O)/C=C/c1ccccc1,19.1 µM,33.5 µM,9.4 µM,25.5 µM,34.1 µM,24.1 µM,37.8 µM,18.1 µM,23.9 µM,27.9 µM,
Active,,,,O=C(/C=C/c1cccs1)c1cc(Cl)cc(Br)c1O,26.5 µM,23.3 µM,20 µM,56.1 µM,152 µM,48.9 µM,44.2 µM,42.5 µM,32.6 µM,79 µM,
,Active,,,O=C(/C=C/C=C/c1cn(Cc2ccccc2)c2ccccc12)c1cc(Cl)cc(Br)c1O,42.3 µM,70 µM,11.1 µM,48.5 µM,280 µM,89 µM,17 µM,49 µM,54 µM,119 µM,
Active,,,,O=C(/C=C/C=C/c1ccccc1)c1cc(Cl)cc(Br)c1O,14.2 µM,23.4 µM,19.9 µM,,129 µM,48.6 µM,93 µM,36.6 µM,31.7 µM,48.8 µM,Non-toxic
inactive,,,,COc1ccc(/C=C/C(=O)c2cc(Cl)cc(Br)c2O)cc1,16.9 µM,46 µM,16.4 µM,42.6 µM,111 µM,45.8 µM,49.4 µM,45 µM,77 µM,80 µM,
Active,,,,O=C(/C=C/c1ccccc1)c1cc(Cl)cc(Br)c1O,12.4 µM,13.2 µM,10.3 µM,26.4 µM,37.6 µM,22.3 µM,48.9 µM,20 µM,24.2 µM,18.7 µM,
